ChEMBL document CHEMBL4033794, “Discovery of Trifluoromethyl Glycol Carbamates as Potent and Selective Covalent Monoacylglycerol Lipase (MAGL) Inhibitors for Treatment of Neuroinflammation” (J Med Chem, 2018)
pEC50: −log10 of the molar value. ≈ marks a conversion by molar mass, not a printed value. Calls of active or inactive are those of the source. The rule behind the calls is not given here.

Columns and labels:
[1] = Unbound fraction in C57BL6J mouse plasma at 1 mg/kg, sc measured up to 24 hrs post dose by HPLC-MS/MS analysis; assay type: ADME, organism-based
[2] = Ratio of unbound AUClast in C57BL6J mouse brain to plasma at 1 mg/kg, sc measured up to 24 hrs post dose by HPLC-MS/MS analysis; details: brain and plasma
Mus musculus [3] = test: Anti-inflammatory activity in C57BL6J mouse assessed as reduction in LPS-induced IL-1beta levels in brain at 1 mg/kg, sc administered 30 mins after LPS challenge measured at 4 hrs post LPS challenge; assay type: functional, organism-based
[4] = Half life in Beagle dog at 1 mg/kg, iv administered via cephalic vein measured up to 24 hrs post dose by HPLC-MS/MS analysis; assay type: ADME, organism-based, Canis lupus familiaris; details: in vivo
CYP1A2 = biological target: T1, CYP1A2 (Homo sapiens, UniProt P05177); test: Inhibition of CYP1A2 (unknown origin) at 3 uM; assay type: ADME
T1 sequence (P05177 whole entry): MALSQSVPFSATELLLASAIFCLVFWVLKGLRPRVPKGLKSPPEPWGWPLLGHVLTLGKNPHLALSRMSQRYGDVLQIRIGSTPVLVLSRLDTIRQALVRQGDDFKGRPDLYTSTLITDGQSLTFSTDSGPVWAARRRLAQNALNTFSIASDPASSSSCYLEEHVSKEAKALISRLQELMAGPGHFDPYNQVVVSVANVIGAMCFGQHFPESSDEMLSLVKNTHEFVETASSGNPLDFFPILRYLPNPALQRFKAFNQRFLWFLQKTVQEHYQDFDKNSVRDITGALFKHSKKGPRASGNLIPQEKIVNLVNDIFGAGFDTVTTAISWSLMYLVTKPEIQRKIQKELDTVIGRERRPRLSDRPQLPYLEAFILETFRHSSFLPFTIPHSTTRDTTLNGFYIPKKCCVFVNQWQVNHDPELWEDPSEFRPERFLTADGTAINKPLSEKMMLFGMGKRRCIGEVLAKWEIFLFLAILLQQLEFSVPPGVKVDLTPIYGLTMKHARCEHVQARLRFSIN
How it was run: (§1)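 Competitive inhibition screen of CYP3A4, 2D6, 2C9, 2C8 and 1A2 using isoform-relevant probe substrates, compound at 3 μM.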

[5] = Volume of distribution in Wistar Hannover rat at 1 mg/kg, iv administered as bolus dose via jugular vein cannula measured up to 24 hrs post dose by HPLC-MS/MS analysis; assay type: ADME, organism-based; details: in vivo
How it was run: (§2)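 Rats (n = 2) given 1 mg/kg IV bolus via jugular vein cannula, solution in 3% DMA/10% Solutol HS15/10% Miglyol/77% of 20% SBECD in water, 1 mL/kg. Carotid cannula blood pre-dose and 0.083–24 h; plasma by HPLC-MS/MS; non-compartmental analysis.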

[6] = Kinetic solubility of the compound at pH 7.4; assay type: physicochemical; details: buffer, read-out: Kinetic_solubility
[7] = Unbound fraction in C57BL6J mouse brain at 1 mg/kg, sc measured up to 24 hrs post dose by HPLC-MS/MS analysis; assay type: ADME, organism-based
Mus musculus [8] = test: Anti-inflammatory activity in C57BL6J mouse assessed as reduction in LPS-induced PGE2 levels in brain at 1 mg/kg, sc administered 30 mins after LPS challenge measured at 4 hrs post LPS challenge by LC-MS/MS analysis; assay type: functional, organism-based
How it was run: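 Mice given LPS 20 mg/kg IP or saline, then 1 mg/kg SC compound or vehicle 30 min later; brains collected 4 h post-LPS, homogenized in pH 2.0 PMSF/NH4OAc buffer, spiked with d4-PGE2 internal standard, acetonitrile-extracted, and PGE2 quantified by LC-MS/MS.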

[9] = Half life in non-human primate at 1 mg/kg, iv administered via cephalic vein measured up to 24 hrs post dose by HPLC-MS/MS analysis; assay type: ADME, organism-based, Macaca mulatta; details: rhesus monkey, in vivo
How it was run: (§3)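 Fasted male non-human primates (n = 2), fed ~1 h post-dose; 1 mg/kg IV bolus via saphenous or cephalic vein in 3% DMA/10% Solutol HS15/10% Miglyol/77% of 20% SBECD, 0.5 mL/kg. Femoral blood pre-dose and 0.083–24 h; plasma HPLC-MS/MS; non-compartmental analysis.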

[10] = Intrinsic clearance in human hepatocytes; assay type: ADME, cell-based, Hepatocyte; details: read-out: CLH
How it was run: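 Substrate depletion in cryopreserved human hepatocytes; scaled intrinsic clearance in mL/min/kg.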

[11] = Half life in Wistar Hannover rat at 1 mg/kg, iv administered as bolus dose via jugular vein cannula measured up to 24 hrs post dose by HPLC-MS/MS analysis; assay type: ADME, organism-based; details: in vivo; how it was run: as §2
Mus musculus [12] = species: Mus musculus; details: C57BL6J, 1 mg/kg
[13] = Ratio of AUClast in C57BL6J mouse brain to plasma at 1 mg/kg, sc measured up to 24 hrs post dose by HPLC-MS/MS analysis; details: brain and plasma
CYP2D6 = CYP2D6 (Homo sapiens, UniProt P10635); test: Inhibition of CYP2D6 (unknown origin) at 3 uM; assay type: ADME; how it was run: as §1
[14] = Volume of distribution in non-human primate at 1 mg/kg, iv administered via cephalic vein measured up to 24 hrs post dose by HPLC-MS/MS analysis; assay type: ADME, organism-based, Macaca mulatta; details: rhesus monkey, in vivo; how it was run: as §3
Mus musculus [15] = test: Anti-inflammatory activity in C57BL6J mouse assessed as reduction in LPS-induced TNFalpha levels in brain at 1 mg/kg, sc administered 30 mins after LPS challenge measured at 4 hrs post LPS challenge; assay type: functional, organism-based
How it was run: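 LPS 20 mg/kg IP or saline, then 1 mg/kg SC compound or vehicle at 30 min; hemi-brains taken at 4 h, homogenized in PBS with protease inhibitors, spun 100,000 rcf 45 min at 4°C; IL-1β and TNFα measured by Meso Scale electrochemiluminescence panel, with protein measured by BCA.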

[16] = Plasma clearance in non-human primate at 1 mg/kg, iv administered via cephalic vein measured up to 24 hrs post dose by HPLC-MS/MS analysis; assay type: ADME, organism-based, Macaca mulatta; details: rhesus monkey; how it was run: as §3
Mus musculus [17] = species: Mus musculus; details: C57BL6J, 1 mg/kg; remark: listed apart in the source
Cannabinoid receptor 1 = Cannabinoid receptor 1 (Homo sapiens, UniProt P21554); test: Agonist activity at human CB1 receptor expressed in CHOK1 cells assessed as […] after 20 mins by HTRF assay; assay type: functional, cell-based
[18] = Apprent permeability in RRCK cells; assay type: ADME, cell-based, Canis lupus familiaris, MDCKII-LE; details: dog, MDCK
[19] = Plasma clearance in Beagle dog at 1 mg/kg, iv administered via cephalic vein measured up to 24 hrs post dose by HPLC-MS/MS analysis; assay type: ADME, organism-based, Canis lupus familiaris
How it was run: (§4)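 Fasted male beagles (n = 2), fed ~4 h post-dose, given 1 mg/kg IV bolus via cephalic vein in 3% DMA/10% Solutol HS15/10% Miglyol/77% of 20% SBECD, 0.5 mL/kg. Jugular blood pre-dose and 0.083–24 h; plasma HPLC-MS/MS; non-compartmental analysis.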

[20] = Volume of distribution in Beagle dog at 1 mg/kg, iv administered via cephalic vein measured up to 24 hrs post dose by HPLC-MS/MS analysis; assay type: ADME, organism-based, Canis lupus familiaris; details: in vivo; how it was run: as §4
[21] = Intrinsic clearance in human hepatocytes in presence of CYP inhibitor ABT; assay type: ADME, cell-based, Hepatocyte; details: with ABT (CYP inhibitor), concentration not stated, read-out: CLH
How it was run: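 Cryopreserved human hepatocyte substrate-depletion assay run with ABT present; scaled intrinsic clearance in mL/min/kg.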

CYP2D6, sequence (P10635 whole entry): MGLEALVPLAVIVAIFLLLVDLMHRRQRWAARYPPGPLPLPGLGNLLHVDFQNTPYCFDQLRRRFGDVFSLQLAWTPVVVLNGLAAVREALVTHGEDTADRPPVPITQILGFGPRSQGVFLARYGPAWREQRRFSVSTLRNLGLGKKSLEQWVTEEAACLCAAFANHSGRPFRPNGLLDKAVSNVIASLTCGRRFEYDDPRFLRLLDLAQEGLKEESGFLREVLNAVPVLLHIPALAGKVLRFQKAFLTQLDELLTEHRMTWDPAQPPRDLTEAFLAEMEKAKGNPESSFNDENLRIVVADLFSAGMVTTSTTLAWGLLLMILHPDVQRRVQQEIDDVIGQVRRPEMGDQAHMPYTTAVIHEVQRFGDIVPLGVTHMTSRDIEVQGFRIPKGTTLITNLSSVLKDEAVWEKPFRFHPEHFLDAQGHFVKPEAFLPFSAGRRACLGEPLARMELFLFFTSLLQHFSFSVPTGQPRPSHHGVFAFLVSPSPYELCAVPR
Cannabinoid receptor 1, sequence (P21554 whole entry): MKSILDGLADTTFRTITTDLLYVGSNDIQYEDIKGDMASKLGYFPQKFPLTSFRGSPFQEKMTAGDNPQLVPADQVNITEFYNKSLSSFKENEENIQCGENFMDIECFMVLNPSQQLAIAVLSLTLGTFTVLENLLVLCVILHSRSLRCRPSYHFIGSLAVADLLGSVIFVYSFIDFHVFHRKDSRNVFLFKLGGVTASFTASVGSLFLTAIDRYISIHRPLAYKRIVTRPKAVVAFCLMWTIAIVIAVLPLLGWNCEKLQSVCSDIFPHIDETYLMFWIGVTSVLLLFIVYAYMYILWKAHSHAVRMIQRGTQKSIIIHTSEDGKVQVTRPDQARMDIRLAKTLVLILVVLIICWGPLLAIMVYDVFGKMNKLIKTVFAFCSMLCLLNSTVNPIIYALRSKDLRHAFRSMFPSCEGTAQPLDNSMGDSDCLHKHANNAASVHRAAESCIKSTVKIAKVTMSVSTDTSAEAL

fraction unbound at 24 h [1]: 0.0135
Kp uu at 24 h [2]: 1.4
half-life [4]: 1.7 h
inhibition at 3 µM (CYP1A2): < 10%
Vd [5]: 3.1 L/kg
solubility kinetic [6]: 115 µM (≈ 45.9 µg/mL)
fraction unbound at 24 h [7]: 0.00775
half-life [9]: 1.7 h
CLint scaled [10]: 52 mL/min/kg
half-life [11]: 1.3 h
Kp at 24 h [13]: 2.4
inhibition at 3 µM (CYP2D6): < 10%
Vd [14]: 1.5 L/kg
clearance [16]: 16 mL/min/kg
pEC50 (Cannabinoid receptor 1): 5.82
Papp [18]: 21 ×10⁻⁶ cm/s
clearance [19]: 21 mL/min/kg
Vd [20]: 1.6 L/kg
CLint scaled [21]: 37 mL/min/kg
SMILES: O=C(O[C@H](CO)C(F)(F)F)N1C[C@@H]2[C@H](C1)[C@H]2c1ccn(-c2ccc(F)cc2)n1
Activity (Mus musculus [3]): Active
Activity (Mus musculus [8]): Active
inhibition (Mus musculus [12]): Active
Activity (Mus musculus [15]): Active
inhibition (Mus musculus [17]): Active
